# Results as given in ChEMBL document CHEMBL4342523, “Discovery and Development of S6821 and S7958 as Potent TAS2R8 Antagonists” (J Med Chem, 2020).
# The source made the active and inactive calls. No cut-off for these calls is given here.
# Experiments:
# [1] = molecular target: T1, Taste receptor type 2 member 8 (Homo sapiens, UniProt Q9NYW2); test: Antagonist activity at recombinant human TAS2R8 stably expressed in cells co-expressing Galpha16gust44 assessed as inhibition of andrographolide-induced intracellular calcium level measured for 100 secs by fluo-4 dye based FLIPR assay; type: functional, cell-based
# T1 sequence (Q9NYW2 whole entry): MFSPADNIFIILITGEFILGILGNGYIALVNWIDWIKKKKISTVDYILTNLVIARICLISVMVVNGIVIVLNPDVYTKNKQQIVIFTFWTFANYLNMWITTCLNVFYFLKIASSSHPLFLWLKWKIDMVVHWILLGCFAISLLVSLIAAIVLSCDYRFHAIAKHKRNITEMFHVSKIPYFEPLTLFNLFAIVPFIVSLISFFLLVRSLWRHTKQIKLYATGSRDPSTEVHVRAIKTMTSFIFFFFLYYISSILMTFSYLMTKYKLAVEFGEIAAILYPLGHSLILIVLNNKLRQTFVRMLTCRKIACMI
# In short: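 Recombinant cells stably expressing G16t44 chimera and TAS2R8 (clones isolated by limiting dilution), plated 24 h before assay; loaded with fluo-4 in PBS 60 min, washed, rested 15 min in dark at RT. Andrographolide agonist at its EC80, premixed with antagonist and added together; final DMSO 0.5%. Baseline read 10 s, then fluorescence followed 100 s on FLIPR.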
# [2] = molecular target: Taste receptor type 2 member 50 (Homo sapiens) (UniProt P59544); test: Antagonist activity at recombinant human TAS2R50 transiently expressed in HEK293T co-expressing Galpha16gust44 assessed as inhibition of andrographolide-induced intracellular calcium level by measuring remaining activity at 25 uM by fluo-4AM dye based FLIPR assay relative to control; type: functional, cell-based
# Taste receptor type 2 member 50 (Homo sapiens), sequence (P59544 whole entry): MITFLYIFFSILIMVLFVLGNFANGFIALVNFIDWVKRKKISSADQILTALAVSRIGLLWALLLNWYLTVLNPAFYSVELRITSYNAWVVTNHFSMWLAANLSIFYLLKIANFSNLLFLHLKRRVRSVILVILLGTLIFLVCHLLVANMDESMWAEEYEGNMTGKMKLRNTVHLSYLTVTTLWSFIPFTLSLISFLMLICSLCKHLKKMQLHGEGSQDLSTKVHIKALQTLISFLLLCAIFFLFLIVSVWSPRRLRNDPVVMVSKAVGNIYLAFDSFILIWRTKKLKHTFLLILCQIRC
# [3] = molecular target: T2, Taste receptor type 2 member 8 (Homo sapiens) (UniProt Q9NYW2); test: Antagonist activity at recombinant human TAS2R8 transiently expressed in HEK293T co-expressing Galpha16gust44 assessed as inhibition of andrographolide-induced intracellular calcium level by measuring remaining activity at 25 uM by fluo-4AM dye based FLIPR assay relative to control; type: functional, cell-based
# T2 sequence (whole entry): T1 sequence (Q9NYW2 whole entry)
# [4] = molecular target: Taste receptor type 2 member 9 (Homo sapiens) (UniProt Q9NYW1); test: Antagonist activity at recombinant human TAS2R9 transiently expressed in HEK293T co-expressing Galpha16gust44 assessed as inhibition of ofloxacin-induced intracellular calcium level by measuring remaining activity at 25 uM by fluo-4AM dye based FLIPR assay relative to control; type: functional, cell-based
# Taste receptor type 2 member 9 (Homo sapiens), sequence (Q9NYW1 whole entry): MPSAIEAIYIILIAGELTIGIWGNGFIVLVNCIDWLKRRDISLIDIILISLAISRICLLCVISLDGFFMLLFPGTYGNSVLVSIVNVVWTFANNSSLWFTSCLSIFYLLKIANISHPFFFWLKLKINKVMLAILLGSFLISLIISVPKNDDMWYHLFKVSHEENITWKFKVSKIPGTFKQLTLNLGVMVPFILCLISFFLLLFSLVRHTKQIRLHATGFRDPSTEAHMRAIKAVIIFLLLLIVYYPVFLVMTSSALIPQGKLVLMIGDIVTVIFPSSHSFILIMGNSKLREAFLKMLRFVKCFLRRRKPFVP
# [5] = Solubility of the compound in pH 7.1 buffer measured after 24 hrs; type: physicochemical
# [6] = Ratio of solubility of the compound in pH 7.1 buffer measured after 24 hrs to IC50 for antagonist activity at recombinant human TAS2R8 expressed in cells co-expressing Galpha16gust44 assessed as inhibition of andrographolide-induced intracellular calcium level; type: cell-based
# [7] = molecular target: Taste receptor type 2 member 30 (Homo sapiens) (UniProt P59541); test: Antagonist activity at recombinant human TAS2R30 transiently expressed in HEK293T co-expressing Galpha16gust44 assessed as inhibition of denatonium-induced intracellular calcium level by measuring remaining activity at 25 uM by fluo-4AM dye based FLIPR assay relative to control; type: functional, cell-based
# Taste receptor type 2 member 30 (Homo sapiens), sequence (P59541 whole entry): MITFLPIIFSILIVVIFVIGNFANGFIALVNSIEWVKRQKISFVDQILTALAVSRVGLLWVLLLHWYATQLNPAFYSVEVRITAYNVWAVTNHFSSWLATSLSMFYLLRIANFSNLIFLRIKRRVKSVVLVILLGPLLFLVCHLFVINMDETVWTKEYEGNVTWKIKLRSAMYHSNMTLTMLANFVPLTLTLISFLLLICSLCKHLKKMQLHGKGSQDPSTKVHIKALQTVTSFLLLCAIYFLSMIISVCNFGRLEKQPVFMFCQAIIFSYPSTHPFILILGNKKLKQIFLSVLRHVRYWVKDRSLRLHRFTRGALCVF
# [8] = molecular target: Taste receptor type 2 member 43 (Homo sapiens) (UniProt P59537); test: Antagonist activity at recombinant human TAS2R43 transiently expressed in HEK293T co-expressing Galpha16gust44 assessed as inhibition of aristolochic acid-induced intracellular calcium level by measuring remaining activity at 25 uM by fluo-4AM dye based FLIPR assay relative to control; type: functional, cell-based
# Taste receptor type 2 member 43 (Homo sapiens), sequence (P59537 whole entry): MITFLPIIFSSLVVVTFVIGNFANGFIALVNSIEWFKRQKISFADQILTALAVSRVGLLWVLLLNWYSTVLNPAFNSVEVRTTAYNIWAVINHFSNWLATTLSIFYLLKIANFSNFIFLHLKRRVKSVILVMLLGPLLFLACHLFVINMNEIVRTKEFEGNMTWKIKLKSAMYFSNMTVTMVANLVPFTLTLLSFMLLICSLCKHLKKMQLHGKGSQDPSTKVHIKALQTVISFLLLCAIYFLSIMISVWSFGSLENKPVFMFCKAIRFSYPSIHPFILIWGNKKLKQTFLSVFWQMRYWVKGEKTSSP
# Homo sapiens = test: In vivo antagonist activity at TAS2R8 in human assessed as reduction in coffee-inudced bitterness at 5 uM by 2-AFC test; type: functional
# In short: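 Paired coffee test: 1.5× coffee with milk versus same with 5 μM compound added from ethanol stock; trained panelists chose the more bitter sample; 17 panelists × 3 replicates (51 responses).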
# [9] = molecular target: Taste receptor type 2 member 41 (Homo sapiens) (UniProt P59536); test: Antagonist activity at recombinant human TAS2R41 transiently expressed in HEK293T co-expressing Galpha16gust44 assessed as inhibition of picric acid-induced intracellular calcium level by measuring remaining activity at 25 uM by fluo-4AM dye based FLIPR assay relative to control; type: functional, cell-based
# Taste receptor type 2 member 41 (Homo sapiens), sequence (P59536 whole entry): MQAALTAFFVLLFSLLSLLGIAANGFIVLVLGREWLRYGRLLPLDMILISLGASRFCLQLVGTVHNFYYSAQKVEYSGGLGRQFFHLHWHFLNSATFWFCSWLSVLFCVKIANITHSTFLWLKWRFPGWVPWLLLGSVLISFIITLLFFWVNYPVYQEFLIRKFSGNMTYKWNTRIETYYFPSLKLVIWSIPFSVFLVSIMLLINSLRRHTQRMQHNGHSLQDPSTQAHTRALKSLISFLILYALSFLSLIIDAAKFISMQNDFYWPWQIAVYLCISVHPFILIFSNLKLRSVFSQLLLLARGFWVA
# [10] = molecular target: Taste receptor type 2 member 3 (Homo sapiens) (UniProt Q9NYW6); test: Antagonist activity at recombinant human TAS2R3 transiently expressed in HEK293T co-expressing Galpha16gust44 assessed as inhibition of chloroquine-induced intracellular calcium level by measuring remaining activity at 25 uM by fluo-4AM dye based FLIPR assay relative to control; type: functional, cell-based
# Taste receptor type 2 member 3 (Homo sapiens), sequence (Q9NYW6 whole entry): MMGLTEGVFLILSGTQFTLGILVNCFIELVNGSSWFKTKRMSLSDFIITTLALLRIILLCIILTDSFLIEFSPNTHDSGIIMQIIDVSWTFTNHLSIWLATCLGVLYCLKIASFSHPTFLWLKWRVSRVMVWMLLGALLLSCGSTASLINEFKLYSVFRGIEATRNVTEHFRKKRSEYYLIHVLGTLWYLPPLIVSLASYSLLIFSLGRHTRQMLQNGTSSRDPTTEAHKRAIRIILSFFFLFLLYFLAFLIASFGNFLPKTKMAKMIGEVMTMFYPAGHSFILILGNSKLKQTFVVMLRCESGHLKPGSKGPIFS
# [11] = molecular target: T3, Taste receptor type 2 member 1 (Homo sapiens) (UniProt Q9NYW7); test: Antagonist activity at recombinant human TAS2R1 transiently expressed in HEK293T co-expressing Galpha16gust44 assessed as inhibition of picric acid-induced intracellular calcium level by measuring remaining activity at 25 uM by fluo-4AM dye based FLIPR assay relative to control; type: functional, cell-based
# T3 sequence (whole entry): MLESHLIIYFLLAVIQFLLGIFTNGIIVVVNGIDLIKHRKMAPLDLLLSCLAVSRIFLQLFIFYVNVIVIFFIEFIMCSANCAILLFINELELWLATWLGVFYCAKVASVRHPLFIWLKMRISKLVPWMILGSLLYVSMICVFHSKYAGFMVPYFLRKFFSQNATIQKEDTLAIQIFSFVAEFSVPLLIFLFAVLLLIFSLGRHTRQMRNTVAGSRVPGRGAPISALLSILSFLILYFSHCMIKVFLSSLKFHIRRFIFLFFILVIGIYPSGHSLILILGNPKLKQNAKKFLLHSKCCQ
# [12] = molecular target: Taste receptor type 2 member 5 (Homo sapiens) (UniProt Q9NYW4); test: Antagonist activity at recombinant human TAS2R5 transiently expressed in HEK293T co-expressing Galpha16gust44 assessed as inhibition of picoline-induced intracellular calcium level by measuring remaining activity at 25 uM by fluo-4AM dye based FLIPR assay relative to control; type: functional, cell-based
# Taste receptor type 2 member 5 (Homo sapiens), sequence (Q9NYW4 whole entry): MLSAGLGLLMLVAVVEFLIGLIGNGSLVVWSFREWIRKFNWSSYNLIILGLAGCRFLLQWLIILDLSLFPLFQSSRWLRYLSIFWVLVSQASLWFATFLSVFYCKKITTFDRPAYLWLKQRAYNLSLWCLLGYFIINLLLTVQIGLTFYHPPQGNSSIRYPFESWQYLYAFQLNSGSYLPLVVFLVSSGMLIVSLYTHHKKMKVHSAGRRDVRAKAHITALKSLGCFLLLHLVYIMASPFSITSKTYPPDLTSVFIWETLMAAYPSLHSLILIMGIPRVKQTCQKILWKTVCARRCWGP
# [13] = molecular target: Taste receptor type 2 member 13 (Homo sapiens) (UniProt Q9NYV9); test: Antagonist activity at recombinant human TAS2R13 transiently expressed in HEK293T co-expressing Galpha16gust44 assessed as inhibition of oxyphenonium-induced intracellular calcium level by measuring remaining activity at 25 uM by fluo-4AM dye based FLIPR assay relative to control; type: functional, cell-based
# Taste receptor type 2 member 13 (Homo sapiens), sequence (Q9NYV9 whole entry): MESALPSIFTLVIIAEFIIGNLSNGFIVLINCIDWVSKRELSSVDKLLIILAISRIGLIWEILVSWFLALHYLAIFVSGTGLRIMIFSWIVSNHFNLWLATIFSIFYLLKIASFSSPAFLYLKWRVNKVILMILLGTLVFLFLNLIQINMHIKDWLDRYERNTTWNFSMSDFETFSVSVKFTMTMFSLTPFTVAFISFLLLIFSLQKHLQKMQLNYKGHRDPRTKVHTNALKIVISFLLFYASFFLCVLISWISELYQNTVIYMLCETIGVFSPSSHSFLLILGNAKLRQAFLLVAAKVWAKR
# [14] = Stability of the compound in pH 2.8 buffer assessed as parent compound remaining measured after 24 hrs at 100 degC; type: physicochemical; conditions: read-out: Stability
# [15] = molecular target: Taste receptor type 2 member 39 (Homo sapiens) (UniProt P59534); test: Antagonist activity at recombinant human TAS2R39 transiently expressed in HEK293T co-expressing Galpha16gust44 assessed as inhibition of ranitidine-induced intracellular calcium level by measuring remaining activity at 25 uM by fluo-4AM dye based FLIPR assay relative to control; type: functional, cell-based
# Taste receptor type 2 member 39 (Homo sapiens), sequence (P59534 whole entry): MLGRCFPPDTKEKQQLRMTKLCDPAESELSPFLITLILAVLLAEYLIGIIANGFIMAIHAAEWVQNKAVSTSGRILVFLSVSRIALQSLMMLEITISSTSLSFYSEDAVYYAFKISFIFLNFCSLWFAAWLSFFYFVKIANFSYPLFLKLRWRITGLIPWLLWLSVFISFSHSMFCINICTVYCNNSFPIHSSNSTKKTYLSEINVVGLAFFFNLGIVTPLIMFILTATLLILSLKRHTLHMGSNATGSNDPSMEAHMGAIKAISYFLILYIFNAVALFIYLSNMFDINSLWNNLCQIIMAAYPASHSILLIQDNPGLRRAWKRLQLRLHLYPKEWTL
# [16] = molecular target: Taste receptor type 2 member 4 (Homo sapiens) (UniProt Q9NYW5); test: Antagonist activity at recombinant human TAS2R4 transiently expressed in HEK293T co-expressing Galpha16gust44 assessed as inhibition of chloroquine-induced intracellular calcium level by measuring remaining activity at 25 uM by fluo-4AM dye based FLIPR assay relative to control; type: functional, cell-based
# Taste receptor type 2 member 4 (Homo sapiens), sequence (Q9NYW5 whole entry): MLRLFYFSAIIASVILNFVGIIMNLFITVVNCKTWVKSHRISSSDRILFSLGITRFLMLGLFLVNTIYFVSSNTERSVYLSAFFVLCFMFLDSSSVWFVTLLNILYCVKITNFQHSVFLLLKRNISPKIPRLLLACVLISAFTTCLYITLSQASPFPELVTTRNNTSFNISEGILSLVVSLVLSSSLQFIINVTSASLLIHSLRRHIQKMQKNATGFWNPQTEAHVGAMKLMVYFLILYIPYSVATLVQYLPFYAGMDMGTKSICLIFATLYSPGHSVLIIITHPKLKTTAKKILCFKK
SMILES,IC50 [1] [nM],Activity [2] [%],Activity [3] [%],Activity [4] [%],solubility at 24 h [5] [µM],Ratio [6],Activity [7] [%],Activity [8] [%],Activity (Homo sapiens),Activity [9] [%],Activity [10] [%],Activity [11] [%],Activity [12] [%],Activity [13] [%],remaining at 24 h [14] [%],Activity [15] [%],Activity [16] [%]
Cc1noc(C)c1Cn1cc(N2C(=O)N(Cc3cccc(O)c3)C(C)(C)C2=O)cn1,60,91,7,98,72,1290,43,88,Active,133,72,97,100,95,> 99,150,215
Cc1noc(C)c1Cn1cc(N2C(=O)CN(Cc3cccc(O)c3)C2=O)cn1,20,99,13,106,244,11600,112,84,>78%,99,103,119,103,127,> 99,74,117
